“Also recorded” adds a separate entry of the source.
Key:
[1] = tested on: MDA-MB-231 cells (pERK, pRSK1, pETS1); test: ERK signalling after inhibitor wash-out, Western blotting; type: cell-based, human; conditions: 500 nM for 4 hours
In short: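 MDA-MB-231 cells in DMEM/10% FBS with penicillin/streptomycin were treated with ERK inhibitor for 4 h, washed twice in PBS and released into fresh medium for 0.5, 1 and 2 h. Cells were trypsinised and lysed in SDS loading buffer with sonication. Equal protein was immunoblotted for pERK, pRSK and pETS1, with total ERK1/2, GAPDH or α-tubulin as loading controls. Band intensities were normalised to DMSO-treated cells.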

ERK1/2 = test: Bio-layer interferometry binding kinetics; set-up: species or system human; conditions: BLI, 25 °C
In short: (§1)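 Kinetics by bio-layer interferometry at 25 °C in 20 mM HEPES pH 7.5, 150 mM NaCl, 0.5 mM TCEP. Biotinylated kinases were captured on streptavidin biosensors. Association and dissociation phases ran 600 s each over several compound concentrations. Controls were protein-coated sensors without compound and uncoated sensors with compound. Data were double-referenced and fitted for binding constants.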

ERK1 [2] = molecular target: T1, ERK1 (Homo sapiens, UniProt P27361); test: Enzymatic IC50 assay; type: biochemical
T1 sequence (P27361 whole entry): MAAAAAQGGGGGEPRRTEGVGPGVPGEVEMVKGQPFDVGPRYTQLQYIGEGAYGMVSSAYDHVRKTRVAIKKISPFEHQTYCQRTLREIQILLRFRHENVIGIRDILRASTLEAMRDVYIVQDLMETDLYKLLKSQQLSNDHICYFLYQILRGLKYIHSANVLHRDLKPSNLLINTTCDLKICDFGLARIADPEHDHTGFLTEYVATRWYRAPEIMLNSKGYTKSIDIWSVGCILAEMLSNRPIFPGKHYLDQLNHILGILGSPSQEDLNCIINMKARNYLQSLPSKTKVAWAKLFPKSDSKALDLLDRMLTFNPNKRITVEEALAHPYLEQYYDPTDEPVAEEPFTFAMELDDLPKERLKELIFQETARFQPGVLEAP

[3] = tested on: CLK1, CLK2, JNK2, CSNK2A1/A2, DRAK1 and TTK; test: Bio-layer interferometry binding kinetics on off-targets; set-up: species or system human; conditions: BLI, 25 °C
In short: as §1

ERK1 [4] = molecular target: T1, ERK1; test: Isothermal titration calorimetry; type: binding; conditions: ITC
ERK2 mutants = test: Bio-layer interferometry binding kinetics on ERK2 mutants; set-up: species or system human
ERK2 = ERK2 (Homo sapiens, UniProt P28482); test: Isothermal titration calorimetry; type: binding; conditions: ITC
Chain of ERK2 (P28482 whole entry): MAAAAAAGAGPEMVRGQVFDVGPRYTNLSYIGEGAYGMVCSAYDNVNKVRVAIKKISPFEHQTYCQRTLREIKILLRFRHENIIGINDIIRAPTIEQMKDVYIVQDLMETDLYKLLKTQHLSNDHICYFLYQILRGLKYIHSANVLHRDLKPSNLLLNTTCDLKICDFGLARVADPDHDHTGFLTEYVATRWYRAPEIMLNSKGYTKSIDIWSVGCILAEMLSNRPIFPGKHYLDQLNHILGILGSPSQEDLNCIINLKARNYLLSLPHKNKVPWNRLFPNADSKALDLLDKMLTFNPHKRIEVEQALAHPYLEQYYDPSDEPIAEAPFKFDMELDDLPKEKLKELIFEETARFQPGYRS

[5] = molecular target: Cdc2-like kinase 2 (CLK2) (Homo sapiens, UniProt P49760); test: Enzymatic IC50 assay; type: biochemical
Chain of Cdc2-like kinase 2 (CLK2) (P49760 whole entry): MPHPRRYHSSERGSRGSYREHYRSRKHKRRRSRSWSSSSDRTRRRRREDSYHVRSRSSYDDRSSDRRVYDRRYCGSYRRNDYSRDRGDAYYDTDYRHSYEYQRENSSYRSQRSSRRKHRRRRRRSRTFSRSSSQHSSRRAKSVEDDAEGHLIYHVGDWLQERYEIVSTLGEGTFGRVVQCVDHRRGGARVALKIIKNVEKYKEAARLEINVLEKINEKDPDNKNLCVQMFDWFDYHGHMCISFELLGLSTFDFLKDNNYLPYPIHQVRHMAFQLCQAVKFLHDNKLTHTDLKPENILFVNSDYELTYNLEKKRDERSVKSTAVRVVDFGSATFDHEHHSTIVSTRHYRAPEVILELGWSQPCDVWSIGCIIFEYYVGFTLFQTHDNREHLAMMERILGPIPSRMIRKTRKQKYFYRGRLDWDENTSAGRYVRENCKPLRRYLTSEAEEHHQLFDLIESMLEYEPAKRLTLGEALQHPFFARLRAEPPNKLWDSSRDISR

HEK293T cells = test: Cell survival of BRCA2 siRNA knock-down cells; type: cell-based, human
In short: (§2)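 HEK293T cells were reverse-transfected with 40 nM siRNA per plate (Dharmafect 1), with GFP siRNA as control, then reseeded after overnight incubation. They were transfected again on day 3. For the RAD51 arm, knockdown was verified by Western blot at 12 h and day 6, with six-day compound exposure. Cells were grown in DMEM/10% FBS; viability was read by resazurin incubation for 2 h, fluorescence at 590 nm.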

V-C8 cells = test: Cell viability of BRCA2-deficient versus BRCA2-complemented cells; type: cell-based, hamster; conditions: three-day exposure
In short: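 They were exposed to test compound for three days over a concentration range, then incubated 2 h in resazurin-containing medium; fluorescence was read at 590 nm.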

MDA-MB 231 cells = test: Growth of cells with doxycycline-induced BRCA2 shRNA depletion; type: cell-based, human
In short: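 MDA-MB-231 cells carrying a doxycycline-inducible BRCA2 shRNA were seeded at 2500 cells/well in DMEM/10% FBS with penicillin/streptomycin and treated with ERK inhibitors over a concentration range. Cell number was read after 2 h in resazurin-containing medium, by fluorescence at 590 nm.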

JNK3 = JNK3 (Homo sapiens, UniProt P53779); test: Enzymatic IC50 assay; type: biochemical
Chain of JNK3 (P53779 whole entry): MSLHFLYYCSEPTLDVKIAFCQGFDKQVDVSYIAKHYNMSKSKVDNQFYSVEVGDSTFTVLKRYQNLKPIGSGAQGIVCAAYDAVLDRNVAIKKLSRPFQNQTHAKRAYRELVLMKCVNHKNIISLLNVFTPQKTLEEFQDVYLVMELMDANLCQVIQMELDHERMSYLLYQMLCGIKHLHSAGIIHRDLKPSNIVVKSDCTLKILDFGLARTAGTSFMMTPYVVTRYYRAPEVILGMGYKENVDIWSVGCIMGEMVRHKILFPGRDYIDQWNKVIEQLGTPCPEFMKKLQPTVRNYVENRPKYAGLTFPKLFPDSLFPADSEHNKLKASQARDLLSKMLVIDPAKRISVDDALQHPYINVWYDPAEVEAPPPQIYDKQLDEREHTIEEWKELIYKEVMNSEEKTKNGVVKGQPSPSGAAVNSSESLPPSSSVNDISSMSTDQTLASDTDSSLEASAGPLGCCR

CSNK2A2 = CSNK2A2 (Homo sapiens, UniProt P19784); test: Enzymatic IC50 assay; type: biochemical
Chain of CSNK2A2 (P19784 whole entry): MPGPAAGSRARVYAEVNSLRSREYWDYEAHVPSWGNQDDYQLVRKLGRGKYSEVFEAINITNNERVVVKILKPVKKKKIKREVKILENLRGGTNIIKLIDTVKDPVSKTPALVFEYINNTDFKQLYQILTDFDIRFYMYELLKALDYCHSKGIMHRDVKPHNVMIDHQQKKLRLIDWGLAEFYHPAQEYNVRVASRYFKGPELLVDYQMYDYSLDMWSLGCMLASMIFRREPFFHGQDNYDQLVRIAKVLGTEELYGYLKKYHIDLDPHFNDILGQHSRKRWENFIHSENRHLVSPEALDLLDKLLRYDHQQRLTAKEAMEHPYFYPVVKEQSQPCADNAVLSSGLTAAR

[6] = tested on: HEK293T cells lacking RAD51; test: Cell viability of RAD51 siRNA-depleted cells; type: cell-based, human; conditions: six-day exposure
In short: as §2

For Nc1[nH]nc2nnc(-c3c(-c4ccccc4)nn4ccccc34)cc12 [FR180204], the pRSK1 inhibition [1] was “not see a strong effect” and the “binding kinetics (association and dissociation)” value (ERK1/2) was “fast kinetic behaviours”.
Nc1ncnc2c1c(I)cn2[C@@H]1O[C@H](CO)[C@@H](O)[C@H]1O [5-iTU, 5-iodotubercidin] was tested, and the “binding kinetics (association and dissociation)” value (ERK1/2) was “fast kinetic behaviours”.
With O=C(Nc1ccc2[nH]nc(-c3ccncc3)c2c1)[C@@H]1CCN(CC(=O)N2CCN(c3ccc(-c4ncccn4)cc3)CC2)C1 [SCH772984] the IC50 (ERK1 [2]) was 0.0083 µM, the “binding kinetics (association and dissociation)” value [3] was “fast association and dissociation rates” and the binding enthalpy change (ERK1 [4]) was “about −20 kcal/mol”. The binding kinetics (ERK2 mutants; listed as SCH771984) was “retained slow association and dissociation kinetics; also recorded: still showed slow binding kinetics”, the binding enthalpy change (ERK2) was “about −20 kcal/mol” and the “binding kinetics (association and dissociation)” value (ERK1/2) was “slow binding kinetics”. The IC50 [5] was 0.104 µM, the “sensitization by BRCA2 knockdown” value (HEK293T cells) was “sensitized” and the “cell survival of BRCA2-deficient compared with BRCA2-complemented cells” value (V-C8 cells) was “significant reduction in cell survival”. The “sensitization by BRCA2 knockdown” value (MDA-MB 231 cells) was “sensitized”, the IC50 (JNK3) was 0.632 µM and the “IC50 in the enzymatic assay” value (CSNK2A2) was “no activity”.
With O=C(c1cc(Cc2n[nH]c(=O)c3ccccc23)ccc1F)N1CCN(C(=O)C2CC2)CC1 [olaparib] the “cell killing of RAD51-depleted relative to control cells” value [6] was “specific elimination of RAD51-depleted cells”.
For Cc1cnc(Nc2ccc(F)cc2Cl)nc1-c1c[nH]c(C(=O)N[C@H](CO)c2cccc(Cl)c2)c1 [VTX-11e], the binding kinetics (ERK2 mutants; BLI, double mutants Y36Q/Y64K and Y36Q/Y64D) was “increase inhibitor off-rates further”, the binding kinetics (ERK2 mutants; BLI, single mutants Y36Q and Y64K) was “significantly reduced inhibitor off-rates” and the “binding kinetics (association and dissociation)” value (ERK1/2) was “slow association and dissociation patterns”. For the same molecule, the dissociation half-life (ERK1/2; estimated) was 35 to 46 min, the “cell killing of RAD51-depleted relative to control cells” value [6] was “significant increase in cell killing” and the “sensitization by BRCA2 knockdown” value (HEK293T cells) was “sensitized”. The “cell survival of BRCA2-deficient compared with BRCA2-complemented cells” value (V-C8 cells) was “Significant differences in cell survival”.
